These results are taken from article PMC9279713 (Acta Pharmaceutica Sinica. B, 2021).

Experiment [1] deals with CT26, HCT116 and SW620 cells. Put plainly: Western blotting of HIF-1α, PD-L1, HMGA1, p-Erk and p-Akt expression. The class given is cell-based. The method, boiled down:
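Cells were exposed to a range of test compound concentrations and then lysed in RIPA buffer containing 1% protease and 2% phosphatase inhibitors. Total lysate (20 μg protein per lane) was run on SDS-PAGE and transferred to PVDF. Membranes were blocked in 5% milk/TBST, incubated with primary antibodies overnight at 4 °C, then with an HRP-labelled secondary antibody for 2 h at room temperature.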

For experiment [2], the system named is HCT116 and CT26 cells. As to the kind of experiment: Immunogenic cell death: immunofluorescence of CRT and HMGB1. The class given is cell-based. The following applies: 100 nmol/L.

Take deoxybouvardin [RA-V]: in experiment [1] (CT26, HCT116 and SW620 cells), the HMGA1 expression result is “inhibited significantly”; the “p-Akt and p-Erk expression” value was “decreased”. The PD-L1 expression result in experiment [1] (CT26 cells, different concentrations) is given as “down-regulated PD-L1 expression remarkably”. Moreover, the “ICD effect: pre-apoptotic CRT exposure to membrane surface” value in experiment [2] is “failed to elicit significant pre-apoptotic CRT exposure”.
